Measured values from ChEMBL document CHEMBL3045116, “Synthesis and biological evaluation of 2-(5-substituted-1-((diethylamino)methyl)-2-oxoindolin-3-ylidene)-N-substituted-hydrazinecarbothioamides” (Med Chem Res, 2013).

Experiments:
Influenza B virus = assay: Antiviral activity against Influenza B virus infected in MDCK cells assessed as reduction of virus-induced cytopathic effect after 3 days by colorimetric formazan-based MTS assay; format: functional, organism-based; details: 72 h
In short: (§1)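 Confluent cell monolayers were infected with 100 CCID50 of virus, and serial dilutions of compound were added at the time of infection.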

Influenza A virus H3N2 = assay: Antiviral activity against Influenza A virus H3N2 infected MDCK cells assessed as reduction of virus-induced cytopathic effect after 3 days by colorimetric formazan-based MTS assay; format: functional, organism-based; details: 72 h; in short: as §1
Human alphaherpesvirus 1 [1] = assay: Antiviral activity against Human herpesvirus 1 strain KOS infected human HEL cells assessed as reduction of virus-induced cytopathic effect after 3 days by colorimetric formazan-based MTS assay; format: functional, organism-based; details: Human alphaherpesvirus 1, KOS, 72 h; in short: as §1
Felid alphaherpesvirus 1 = assay: Antiviral activity against Felid herpesvirus 1 infected cat CRFK cells assessed as reduction of virus-induced cytopathic effect after 3 days by colorimetric formazan-based MTS assay; format: functional, organism-based; details: Felid alphaherpesvirus 1, CRFK, 72 h
In short: (§2)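 Cells grown to confluency in 96-well plates ([…], Vero for lines 9–10) were infected with 100 CCID50 of virus, and serial compound dilutions were added at infection. Plates were incubated at 37 °C for 3 days, until complete CPE appeared in untreated virus controls.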

[2] = system: Feline infectious peritonitis virus; assay: Antiviral activity against Feline Infectious peritonitis virus infected cat CRFK cells assessed as reduction of virus-induced cytopathic effect after 3 days by colorimetric formazan-based MTS assay; format: functional, organism-based; details: Alphacoronavirus 1, CRFK, 72 h; in short: as §1
[3] = Cytotoxicity against Felis catus (cat) CRFK cells assessed as change in cellular morphology; format: cell-based; details: crfk
In short: (§3)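 Uninfected cells were exposed to compound in parallel with the antiviral cultures. The read-out is the minimum cytotoxic concentration that causes a microscopically detectable alteration of normal cell morphology.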

[4] = Inhibition of beta lactamase assessed as increase in time taken for iodine decolorization relative to control; parameters: concentration or dose not given beside the values; details: concentration not given here
[5] = Inhibition of beta lactamase assessed as time for decolorization of iodine (reference value: 79.5 secs)
CCRF-CEM = assay: Cytotoxicity against Homo sapiens (human) CEM cells assessed as growth inhibition after 72 hr by coulter counter analysis; format: functional, cell-based
In short: (§4)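 Cells in growth medium were allowed to proliferate with variable compound amounts at 37 °C in a humidified CO2 atmosphere. Incubation ran 48 h for L1210, 72 h for CEM and 96 h for HeLa. Cells were then counted with a Coulter counter.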

L1210 = assay: Cytotoxicity against Mus musculus (mouse) L1210 cells assessed as growth inhibition after 48 hr by coulter counter analysis; format: functional, cell-based; details: L1210, 48 h; in short: as §4
Influenza A virus = assay: Antiviral activity against Unidentified Influenza A virus (H1N1) infected MDCK cells assessed as reduction of virus-induced cytopathic effect after 3 days by colorimetric formazan-based MTS assay; format: functional, organism-based; details: 72 h; in short: as §1
[6] = (§5) Cytotoxicity against MDCK cells assessed as change in cellular morphology; format: cell-based, Canis lupus familiaris; details: dog, MDCK cells; in short: as §3
MDCK = assay: as §5; format: cell-based, Canis lupus familiaris; details: dog, mdck; in short: as §3
Punta Toro virus = assay: Antiviral activity against Punta Toro virus infected in African green monkey Vero cells assessed as reduction of virus-induced cytopathic effect after 3 days by colorimetric formazan-based MTS assay; format: functional, organism-based; details: 72 h; in short: as §1
Coxsackievirus B4 [7] = assay: Antiviral activity against Human coxsackievirus B4 infected African green monkey Vero cells assessed as reduction of virus-induced cytopathic effect after 3 days by colorimetric formazan-based MTS assay; format: functional, organism-based; details: Enterovirus B, 72 h; in short: as §1
Respirovirus muris = assay: Antiviral activity against Sendai virus infected African green monkey Vero cells assessed as reduction of virus-induced cytopathic effect after 3 days by colorimetric formazan-based MTS assay; format: functional, organism-based; details: 72 h
[8] = system: Mammalian orthoreovirus 1; assay: Antiviral activity against Mammalian orthoreovirus 1 infected African green monkey Vero cells assessed as reduction of virus-induced cytopathic effect after 3 days by colorimetric formazan-based MTS assay; format: functional, organism-based; details: Mammalian orthoreovirus 1, Vero, 72 h; in short: as §2
Human respirovirus 3 = assay: Antiviral activity against Human parainfluenza virus 3 infected African green monkey Vero cells assessed as reduction of virus-induced cytopathic effect after 3 days by colorimetric formazan-based MTS assay; format: functional, organism-based; details: Human respirovirus 3, Vero, 72 h; in short: as §2
[9] = Cytotoxicity against Chlorocebus aethiops (African green monkey) Vero cells assessed as change in cellular morphology; format: cell-based; details: chlorocebus sabaeus
[10] = system: Respiratory syncytial virus; assay: Antiviral activity against Respiratory syncytial virus infected human HeLa cells assessed as reduction of virus-induced cytopathic effect after 3 days by colorimetric formazan-based MTS assay; format: functional, organism-based; details: 72 h; in short: as §1
[11] = system: Vesicular stomatitis virus; assay: Antiviral activity against Vesicular stomatitis virus infected human HeLa cells assessed as reduction of virus-induced cytopathic effect after 3 days by colorimetric formazan-based MTS assay; format: functional, organism-based; details: 72 h; in short: as §1
Coxsackievirus B4 [12] = assay: Antiviral activity against Human coxsackievirus B4 infected human HeLa cells assessed as reduction of virus-induced cytopathic effect after 3 days by colorimetric formazan-based MTS assay; format: functional, organism-based; details: Enterovirus B, 72 h; in short: as §1
[13] = (§6) Cytotoxicity against Homo sapiens (human) HeLa cells assessed as change in cellular morphology; format: cell-based; details: HeLa cells; in short: as §3
HeLa = assay: as §6; format: cell-based; details: hela; in short: as §3
Human alphaherpesvirus 1 [14] = assay: Antiviral activity against acyclovir-resistant thymidine kinase negative Human herpesvirus 1 strain KOS infected human HEL cells assessed as reduction of virus-induced cytopathic effect after 3 days by colorimetric formazan-based MTS assay; format: functional, organism-based; details: Human alphaherpesvirus 1, KOS, 72 h; in short: as §1
[15] = system: Vesicular stomatitis virus; assay: Antiviral activity against Vesicular stomatitis virus infected human HEL cells assessed as reduction of virus-induced cytopathic effect after 3 days by colorimetric formazan-based MTS assay; format: functional, organism-based; details: 72 h; in short: as §1
Vaccinia virus = assay: Antiviral activity against Vaccinia virus infected human HEL cells assessed as reduction of virus-induced cytopathic effect after 3 days by colorimetric formazan-based MTS assay; format: functional, organism-based; details: Orthopoxvirus vaccinia, 72 h; in short: as §1
Human alphaherpesvirus 2 = assay: Antiviral activity against Human herpesvirus 2 strain G infected human HEL cells assessed as reduction of virus-induced cytopathic effect after 3 days by colorimetric formazan-based MTS assay; format: functional, organism-based; details: Human alphaherpesvirus 2, strain G, 72 h; in short: as §1
[16] = Cytotoxicity against Homo sapiens (human) HEL cells assessed as change in cellular morphology; format: cell-based
Candida albicans = assay: Antifungal activity against Candida albicans assessed as growth inhibition at 50 ug/ml by cup-plate method (reference value: 8 to 10 mm); format: functional; details: read-out: DIZ
Aspergillus niger = assay: Antifungal activity against Aspergillus niger assessed as growth inhibition at 50 ug/ml by cup-plate method (reference value: 8 to 10 mm); format: functional; details: read-out: DIZ
Salmonella typhi = assay: Antibacterial activity against Salmonella enterica subsp. enterica serovar Typhi assessed as growth inhibition at 50 ug/ml by cup-plate method (reference value: 8 to 10 mm); format: functional; details: read-out: DIZ
Proteus vulgaris = assay: Antibacterial activity against Proteus vulgaris assessed as growth inhibition at 50 ug/ml by cup-plate method (reference value: 8 to 10 mm); format: functional; details: read-out: DIZ
Escherichia coli = assay: Antibacterial activity against Escherichia coli assessed as growth inhibition at 50 ug/ml by cup-plate method (reference value: 8 to 10 mm); format: functional; details: read-out: DIZ
Bacillus subtilis = assay: Antibacterial activity against Bacillus subtilis assessed as growth inhibition at 50 ug/ml by cup-plate method (reference value: 8 to 10 mm); format: functional; details: read-out: DIZ
Klebsiella pneumoniae = assay: Antibacterial activity against Klebsiella pneumoniae assessed as growth inhibition at 50 ug/ml by cup-plate method (reference value: 8 to 10 mm); format: functional; details: read-out: DIZ
Staphylococcus aureus = assay: Antibacterial activity against Staphylococcus aureus assessed as growth inhibition at 50 ug/ml by cup-plate method (reference value: 8 to 10 mm); format: functional; details: read-out: DIZ

Row | Structure (SMILES) | EC50 (Influenza B virus) | EC50 (Influenza A virus H3N2) | EC50 (Human alphaherpesvirus 1 [1]) | EC50 (Felid alphaherpesvirus 1) | EC50 [2] | CC50 [3] | inhibition [4] | TIME [5] | IC50 (CCRF-CEM) | IC50 (L1210) | EC50 (Influenza A virus) | MCC [6] | CC50 (MDCK) | EC50 (Punta Toro virus) | EC50 (Coxsackievirus B4 [7]) | EC50 (Respirovirus muris) | EC50 [8] | EC50 (Human respirovirus 3) | MCC [9] | EC50 [10] | other results
1 | CCN(CC)CN1C(=O)/C(=N/NC(=S)Nc2ccc(Cl)cc2)c2cc(Cl)ccc21 | > 0.8 µM | > 0.8 µM | > 20 µM | > 4 µM | > 4 µM | 9.1 µM | 44.2% | 0.0395 h | > 125 µM | > 125 µM | > 0.8 µM | ≥ 0.8 µM | 2.4 µM | > 20 µM | > 20 µM | > 20 µM | > 20 µM | > 20 µM | 100 µM | > 20 µM | EC50 [11]: > 20 µM; EC50 (Coxsackievirus B4 [12]): > 20 µM; MCC [13]: 100 µM; CC50 (HeLa): 9.4 µM; EC50 (Human alphaherpesvirus 1 [14]): > 20 µM; EC50 [15]: > 20 µM; EC50 (Vaccinia virus): > 20 µM; EC50 (Human alphaherpesvirus 2): > 20 µM; MCC [16]: 100 µM; zone of inhibition at 50 µg/mL (Candida albicans): 21 mm; zone of inhibition at 50 µg/mL (Aspergillus niger): 21 mm; zone of inhibition at 50 µg/mL (Salmonella typhi): 21 mm; zone of inhibition at 50 µg/mL (Proteus vulgaris): 21 mm; zone of inhibition at 50 µg/mL (Escherichia coli): 21 mm; zone of inhibition at 50 µg/mL (Bacillus subtilis): 21 mm; zone of inhibition at 50 µg/mL (Klebsiella pneumoniae): 11 mm; zone of inhibition at 50 µg/mL (Staphylococcus aureus): 21 mm
2 | CCN(CC)CN1C(=O)/C(=N/NC(N)=S)c2ccccc21 | > 20 µM | > 20 µM | > 100 µM | > 20 µM | > 20 µM | 73.8 µM | 38.2% | 0.0357 h | 164 µM | 121 µM | > 20 µM | 100 µM | 85.8 µM | > 100 µM | > 100 µM | > 100 µM | > 100 µM | > 100 µM | > 100 µM | > 100 µM | EC50 [11]: > 100 µM; EC50 (Coxsackievirus B4 [12]): > 100 µM; MCC [13]: > 100 µM; CC50 (HeLa): > 100 µM; EC50 (Human alphaherpesvirus 1 [14]): > 100 µM; EC50 [15]: > 100 µM; EC50 (Vaccinia virus): > 100 µM; EC50 (Human alphaherpesvirus 2): > 100 µM; MCC [16]: > 100 µM; zone of inhibition at 50 µg/mL (Candida albicans): 11 mm; zone of inhibition at 50 µg/mL (Aspergillus niger): 11 mm; zone of inhibition at 50 µg/mL (Salmonella typhi): 11 mm; zone of inhibition at 50 µg/mL (Proteus vulgaris): 11 mm; zone of inhibition at 50 µg/mL (Escherichia coli): 11 mm; zone of inhibition at 50 µg/mL (Bacillus subtilis): 11 mm; zone of inhibition at 50 µg/mL (Klebsiella pneumoniae): 11 mm; zone of inhibition at 50 µg/mL (Staphylococcus aureus): 11 mm
